Assay results reported in ChEMBL document CHEMBL1139462, “Identification of novel and improved antimitotic agents derived from noscapine” (J Med Chem, 2005).
Activity calls are given as the source filed them. The calls are words filed in the database; no cut-off is given here.

Columns and labels:
[1] = Cell cycle arrest in HEK293EBNA cells by accumulation at G1 phase cell at 1 uM relative to DMSO; type: functional, cell-based; conditions: Homo sapiens, HEK293-EBNA
How it was run: (§1)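 HEK293 cells were exposed to compound for 16 h at the stated concentration, then analyzed by FACS for cell-cycle distribution (G1, S and G2/M fractions). Profiles were compared with a 0.5% DMSO vehicle control.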

[2] = Cell cycle arrest in HEK293EBNA cells by accumulation at G2/M phase cell at 1 uM relative to DMSO; type: functional, cell-based; conditions: Homo sapiens, HEK293-EBNA; how it was run: as §1
[3] = Cell cycle arrest in HEK293EBNA cells by accumulation at S phase cell at 1 uM relative to DMSO; type: functional, cell-based; conditions: Homo sapiens, HEK293-EBNA; how it was run: as §1
A549 [4] = test: Effect on cell growth in A549 cells by MTS assay; type: functional, cell-based; conditions: Homo sapiens
NIH3T3 [5] = test: Effect on cell growth in nondividing Swiss 3T3 cells at 50 uM by MTS assay; type: functional, cell-based; conditions: Mus musculus
[6] = (§2) Volume of distribution in mouse at 2 mg/kg, iv; type: ADME, organism-based; set-up: dose 2 mg/kg, route intravenous; conditions: in vivo, read-out: Vdss
[7] = (§3) Half life in mouse at 2 mg/kg, iv; type: ADME, organism-based; set-up: dose 2 mg/kg, route intravenous; conditions: in vivo
[8] = Clearance in mouse at 2 mg/kg, iv; type: ADME, organism-based; set-up: dose 2 mg/kg, route intravenous; conditions: in vivo
How it was run: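 Pharmacokinetics were measured in mice, with an intravenous dose of 2 mg/kg; the study's oral arm used 20 mg/kg po.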

[9] = AUC in mouse at 20 mg/kg, po; type: ADME, organism-based; set-up: dose 20 mg/kg, route oral; conditions: plasma
[10] = AUC in mouse at 2 mg/kg, iv; type: ADME, organism-based; set-up: dose 2 mg/kg, route intravenous; conditions: plasma
[11] = Bioavailability in mouse at 20 mg/kg, po; type: ADME, organism-based; conditions: in vivo
Tubulin = test: Inhibition of tubulin polymerization; type: protein-complex assay, Homo sapiens
A549 [12] = test: Effect on cell growth in A549 cells by colony-forming assay; type: functional, cell-based; conditions: Homo sapiens
[13] = Cell cycle arrest in HEK293EBNA cells by accumulation at G1 phase cell at 10 uM relative to DMSO; type: functional, cell-based; conditions: Homo sapiens, HEK293-EBNA
How it was run: (§4)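 HEK293 cells were exposed for 16 h to compound or to a 0.5% DMSO vehicle control. Cell-cycle phase distribution (G1, S, G2/M) was determined by FACS analysis and compared with the DMSO profile.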

[14] = Cell cycle arrest in HEK293EBNA cells by accumulation at G2/M phase cell at 10 uM relative to DMSO; type: functional, cell-based; conditions: Homo sapiens, HEK293-EBNA; how it was run: as §4
[15] = Cell cycle arrest in HEK293EBNA cells by accumulation at S phase cell at 10 uM relative to DMSO; type: functional, cell-based; conditions: Homo sapiens, HEK293-EBNA; how it was run: as §4
[16] = Cell cycle arrest in HEK293EBNA cells by accumulation at G2/M phase cell at 5 uM relative to DMSO; type: functional, cell-based; conditions: Homo sapiens, HEK293-EBNA; how it was run: as §1
[17] = Cell cycle arrest in HEK293EBNA cells by accumulation at S phase cell at 5 uM relative to DMSO; type: functional, cell-based; conditions: Homo sapiens, HEK293-EBNA; how it was run: as §1
[18] = Cell cycle arrest in HEK293EBNA cells by accumulation at G1 phase cell at 5 uM relative to DMSO; type: functional, cell-based; conditions: Homo sapiens, HEK293-EBNA; how it was run: as §1
[19] = Cell cycle arrest in HEK293EBNA cells by accumulation at S phase cell at 50 uM relative to DMSO; type: functional, cell-based; conditions: Homo sapiens, HEK293-EBNA; how it was run: as §1
[20] = Cell cycle arrest in HEK293EBNA cells by accumulation at G2/M phase cell at 50 uM relative to DMSO; type: functional, cell-based; conditions: Homo sapiens, HEK293-EBNA; how it was run: as §1
[21] = Cell cycle arrest in HEK293EBNA cells by accumulation at G1 phase cell at 50 uM relative to DMSO; type: functional, cell-based; conditions: Homo sapiens, HEK293-EBNA; how it was run: as §1
[22] = Cell cycle arrest in HEK293EBNA cells by accumulation at S phase cell at 0.1 uM relative to DMSO; type: functional, cell-based; conditions: Homo sapiens, HEK293-EBNA; how it was run: as §4
[23] = Cell cycle arrest in HEK293EBNA cells by accumulation at G1 phase cell at 0.1 uM relative to DMSO; type: functional, cell-based; conditions: Homo sapiens, HEK293-EBNA; how it was run: as §4
[24] = Cell cycle arrest in HEK293EBNA cells by accumulation at G2/M phase cell at 0.1 uM relative to DMSO; type: functional, cell-based; conditions: Homo sapiens, HEK293-EBNA; how it was run: as §4
NIH3T3 [25] = test: Effect on cell growth in nondividing Swiss 3T3 cells at 3 uM by MTS assay; type: functional, cell-based; conditions: Mus musculus
How it was run: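 Swiss 3T3 cells were tested in either a dividing or a nondividing state. Growth was read out by MTS assay, and an EC50 was derived for the dividing cells.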

Mus musculus [26] = test: as §2; type: ADME, organism-based; set-up: dose 2 mg/kg, route intravenous; conditions: in vivo
Mus musculus [27] = test: as §3; type: ADME, organism-based; set-up: dose 2 mg/kg, route intravenous; conditions: in vivo
[28] = Cell cycle arrest in HEK293EBNA cells by accumulation at G1 phase cell at 0.5 uM relative to DMSO; type: functional, cell-based; conditions: Homo sapiens, HEK293-EBNA; how it was run: as §1
[29] = Cell cycle arrest in HEK293EBNA cells by accumulation at G2/M phase cell at 0.5 uM relative to DMSO; type: functional, cell-based; conditions: Homo sapiens, HEK293-EBNA; how it was run: as §1
[30] = Cell cycle arrest in HEK293EBNA cells by accumulation at S phase cell at 0.5 uM relative to DMSO; type: functional, cell-based; conditions: Homo sapiens, HEK293-EBNA; how it was run: as §1

COc1ccc2c(c1)C(=O)O[C@@H]2[C@H]1c2c(cc3c(c2OC)OCO3)CCN1C
Activity [1]: 4%
Activity [2]: 90%
Activity [3]: 6%

COc1ccc2c(c1O)C(=O)O[C@@H]2[C@H]1c2c(cc3c(c2OC)OCO3)CCN1C
EC50 (A549 [4]): 600 nM
Activity (NIH3T3 [5]): inactive
Activity [1]: 3%
Vd [6]: 28.1 L/kg
half-life [7]: 2.79 h
clearance [8]: 101 mL/min/kg
AUC [9]: 740 ng·h/mL
AUC [10]: 331 ng·h/mL
Activity [2]: 88%
bioavailability [11]: 22%
EC50 (Tubulin): 700 nM
Activity [3]: 9%
EC50 (A549 [12]): 500 nM

COc1cc2c(c(OC)c1OC)-c1ccc(OC)c(=O)cc1[C@@H](NC(C)=O)CC2
Activity [13]: 3%
Activity [14]: 83%
Activity [15]: 14%

COc1ccc2c(c1S)C(=O)O[C@@H]2[C@H]1c2c(cc3c(c2OC)OCO3)CCN1C
Activity [16]: 90%
Activity [17]: 7%
Activity [18]: 3%

COc1ccc2c(c1NCc1ccccc1)C(=O)O[C@@H]2[C@H]1c2c(cc3c(c2OC)OCO3)CCN1C
Activity [16]: 63%
Activity [17]: 29%
Activity [18]: 8%

COc1ccc2c(c1N)C(=O)O[C@@H]2[C@H]1c2c(c(Br)c3c(c2OC)OCO3)CCN1C
Activity [1]: 4%
Activity [2]: 81%
Activity [3]: 15%

COc1ccc2c(c1OS(=O)(=O)C(F)(F)F)C(=O)O[C@@H]2[C@H]1c2c(cc3c(c2OC)OCO3)CCN1C
Activity [19]: 35%
Activity [20]: 9%
Activity [21]: 56%

COc1ccc2c(c1N)C(=O)O[C@@H]2[C@H]1c2c(cc3c(c2OC)OCO3)CCN1C
EC50 (A549 [4]): 97 nM
Activity [22]: 7%
Vd [6]: 8.47 L/kg
half-life [7]: 1.04 h
clearance [8]: 95.3 mL/min/kg
AUC [9]: 391 ng·h/mL
AUC [10]: 350 ng·h/mL
Activity [23]: 1%
Activity [24]: 92%
bioavailability [11]: 11.4%
EC50 (Tubulin): 300 nM
EC50 (A549 [12]): 84 nM
Activity (NIH3T3 [25]): inactive

COc1ccc2c(c1OC)C(=O)O[C@@H]2[C@H]1c2c(cc3c(c2OC)OCO3)CCN1C [NOSCAPINE]
EC50 (A549 [4]): 25000 nM
Vdss (Mus musculus [26]): 15.53 L/kg
t1/2 (Mus musculus [27]): 0.833 h
AUC [9]: 524 ng·h/mL
Activity [19]: 31%
AUC [10]: 345 ng·h/mL
bioavailability [11]: 14.1%
EC50 (Tubulin): > 50000 nM
Activity [20]: 50%
Activity [21]: 19%

CNc1c(OC)ccc2c1C(=O)O[C@@H]2[C@H]1c2c(cc3c(c2OC)OCO3)CCN1C
Activity [28]: 8%
Activity [29]: 67%
Activity [30]: 25%

CC[C@]1(O)C[C@@H]2CN(CCc3c([nH]c4ccccc34)[C@@](C(=O)OC)(c3cc4c(cc3OC)N(C)[C@H]3[C@@](O)(C(=O)OC)[C@H](OC(C)=O)[C@]5(CC)C=CCN6CC[C@]43[C@@H]65)C2)C1 [VINBLASTINE]
EC50 (A549 [4]): 0.9 nM
EC50 (A549 [12]): 0.5 nM
